From ChEMBL document CHEMBL1667836, “Synthesis of egonol derivatives and their antimicrobial activities” (2011)
≈ marks a conversion by molar mass, not a printed value. Calls of active or inactive are those of the source. No cut-off for these calls is given here.

Legend:
Format in all cases: functional
Escherichia coli = assay: Antimicrobial activity against Escherichia coli ATCC 8739 by MHB method
In short: (§1)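 Broth-based MIC assay in Mueller Hinton broth. Test compounds were supplied from stock solutions in DMSO. The read-out was the minimum inhibitory concentration determined for each compound against each strain.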

Staphylococcus aureus = assay: Antimicrobial activity against Staphylococcus aureus ATCC 29213 by MHB method; in short: as §1
Bacillus subtilis = assay: Antimicrobial activity against Bacillus subtilis ATCC 6633 by MHB method; in short: as §1
Candida albicans = assay: Antimicrobial activity against Candida albicans ATCC 10231 by MHB method; in short: as §1

| SMILES | MIC (Escherichia coli) | MIC (Staphylococcus aureus) | MIC (Bacillus subtilis) | MIC (Candida albicans) |
| --- | --- | --- | --- | --- |
| COc1cc(CCCOS(=O)(=O)O)cc2cc(-c3ccc4c(c3)OCO4)oc12 | 400 µg/mL (≈ 984 µM) | 400 µg/mL (≈ 984 µM) | 400 µg/mL (≈ 984 µM) | 50 µg/mL (≈ 123 µM) |
| COc1cc(CC/C=N/OC(=O)CCl)cc2cc(-c3ccc4c(c3)OCO4)oc12 | 800 µg/mL (≈ 1920 µM) | inactive | inactive | 25 µg/mL (≈ 60.1 µM) |
| COc1cc(CC/C=N/NC(N)=O)cc2cc(-c3ccc4c(c3)OCO4)oc12 | inactive | inactive | 400 µg/mL (≈ 1050 µM) | 25 µg/mL (≈ 65.6 µM) |
| COc1cc(CCCCl)cc2c([N+](=O)[O-])c(-c3ccc4c(c3)OCO4)oc12 | 800 µg/mL (≈ 2050 µM) | inactive | inactive | 25 µg/mL (≈ 64.1 µM) |
| COc1cc(CC/C=N/OC(=O)c2ccccc2)cc2cc(-c3ccc4c(c3)OCO4)oc12 | inactive | inactive | 400 µg/mL (≈ 902 µM) | 100 µg/mL (≈ 226 µM) |
| COc1c([N+](=O)[O-])c(CCCO)cc2c([N+](=O)[O-])c(-c3ccc4c(c3)OCO4)oc12 | 400 µg/mL (≈ 961 µM) | 800 µg/mL (≈ 1920 µM) | 400 µg/mL (≈ 961 µM) | 400 µg/mL (≈ 961 µM) |
| COc1cc(CCCOC(=O)CN2CCOCC2)cc2cc(-c3ccc4c(c3)OCO4)oc12 | 800 µg/mL (≈ 1760 µM) | inactive | inactive | inactive |
| COc1cc(CCCO)cc2c(N)c(-c3ccc4c(c3)OCO4)oc12 | inactive | inactive | inactive | 800 µg/mL (≈ 2340 µM) |
| COc1cc(CCCOC(C)=O)cc2cc(-c3ccc4c(c3)OCO4)oc12 [EGONOL ACETATE] | inactive | inactive | inactive | 200 µg/mL |
| COc1cc(CC/C=N/O)cc2cc(-c3ccc4c(c3)OCO4)oc12 | inactive | inactive | inactive | 800 µg/mL (≈ 2360 µM) |
| COc1cc(CCCOC(=O)CCl)cc2cc(-c3ccc4c(c3)OCO4)oc12 | inactive | inactive | inactive | 100 µg/mL (≈ 248 µM) |
| COc1cc(CC/C=C(\C=O)Cc2cc(OC)c3oc(-c4ccc5c(c4)OCO5)cc3c2)cc2cc(-c3ccc4c(c3)OCO4)oc12 | inactive | 25 µg/mL (≈ 39.6 µM) | inactive | 25 µg/mL (≈ 39.6 µM) |
| COc1cc(CCCN2CCOCC2)cc2cc(-c3ccc4c(c3)OCO4)oc12 | inactive | 200 µg/mL (≈ 506 µM) | inactive | 25 µg/mL (≈ 63.2 µM) |
| CCN(CC)CCCc1cc(OC)c2oc(-c3ccc4c(c3)OCO4)cc2c1 | inactive | inactive | inactive | 200 µg/mL (≈ 524 µM) |
| COc1cc(CCCO)cc2cc(-c3ccc4c(c3)OCO4)oc12 [EGONOL] | 800 µg/mL (≈ 2450 µM) | 800 µg/mL (≈ 2450 µM) | 800 µg/mL (≈ 2450 µM) | 25 µg/mL (≈ 76.6 µM) |
| COc1cc(CC/C=C/C(C)=O)cc2cc(-c3ccc4c(c3)OCO4)oc12 | inactive | inactive | inactive | 200 µg/mL (≈ 549 µM) |
| COc1ccc(-c2cc3cc(CCCOC(=O)CCl)cc(OC)c3o2)cc1OC | inactive | 400 µg/mL (≈ 955 µM) | 400 µg/mL (≈ 955 µM) | 200 µg/mL (≈ 477 µM) |
| COc1cc(CC/C=N/NC(N)=S)cc2cc(-c3ccc4c(c3)OCO4)oc12 | inactive | inactive | 400 µg/mL (≈ 1010 µM) | 200 µg/mL (≈ 503 µM) |
| COc1cc(CCC(=O)O)cc2cc(-c3ccc4c(c3)OCO4)oc12 [EGONOIC ACID] | inactive | 200 µg/mL (≈ 588 µM) | 800 µg/mL (≈ 2350 µM) | 50 µg/mL (≈ 147 µM) |
